According to ChEMBL document CHEMBL2034844, “Novel multi-functional nitrones for treatment of ischemic stroke” (2012):
Calls of active or inactive are those of the source. The rule behind the calls is not given here.

Tests used:
Neuron [1] = test: Neuroprotective activity against t-BHP-induced rat cerebellar granule neuronal damage at 100 uM preincubated for 30 mins prior t-BHP challenge measured after 4 hrs by MTT assay (reference value: 49.4%); assay type: functional, cell-based
Neuron [2] = test: Neuroprotective activity against t-BHP-induced rat cerebellar granule neuronal damage at 1000 uM preincubated for 30 mins prior t-BHP challenge measured after 4 hrs by MTT assay (reference value: 49.4%); assay type: functional
[3] = Antioxidant activity assessed as peroxynitrite radical-scavenging activity at 1 to 1000 uM by SIN-1 based chemiluminescence assay; assay type: functional
Summary of the method: (§1)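 Peroxynitrite generated from SIN-1 dissolved in 0.1 M PBS. The mix held PBS, luminol, compound or PBS control, and SIN-1 added last to start the reaction; read-out was chemiluminescence.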

[4] = test system: Radical scavenging activity; test: Antioxidant activity assessed as DPPH radical-scavenging activity at 0.5 to 4 mM by spectrophotometry; assay type: functional
Summary of the method: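 50 µL methanolic compound solution mixed with 150 µL methanolic DPPH; absorbance at 515 nm followed continuously until stable (50 min); clearance (%) calculated from the control absorbance and the reaction absorbance at 50 min.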

Platelet = test: Inhibition of platelet aggregation in New Zealand rabbit platelet rich plasma assessed as maximum platelet aggregation at 2 mM after 8 mins by platelet aggregometry (reference value: 57.3 +/- 8.3%); assay type: functional, Oryctolagus cuniculus; design: scale not given: the % may be the effect or the level left
[5] = Antioxidant activity assessed as superoxide anion-scavenging activity at 125 to 1000 uM by spectrophotometry; assay type: functional
Summary of the method: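 Glass-cuvette mix of Tris–HCl buffer (pH 8.2), pyrogallic acid solution (0.16 mmol/L) and test sample at final 125, 250, 500 and 1000 µM; pyrogallol-autoxidation superoxide assay.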

[6] = Antioxidant activity assessed as peroxynitrite radical-scavenging activity at 1000 uM by SIN-1 based chemiluminescence assay; assay type: functional; summary of the method: as §1
Rattus norvegicus = test: Neuroprotective activity in Sprague-Dawley rat tMCAO model assessed as reduction in total brain infarct volume at 110 mg/kg, ip after 24 hrs by TTC staining relative to control; assay type: functional; design: scale not given: the % may be the effect or the level left; conditions: route intraperitoneal
Summary of the method: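 Adult male Sprague–Dawley rats (260–310 g), chloral hydrate anaesthesia; nylon suture occluding right MCA for 2 h, then reperfusion. Only rats with neurological score 2 or 3 used; body temperature held at 37 °C. Dosed ip 2 h after MCAO; saline vehicle controls. Killed after 22 h reperfusion; six 2-mm coronal slices stained with 0.5% TTC, 37 °C, 30 min; infarct volume by image analysis; n = 13/group.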

[7] = Antioxidant activity assessed as peroxynitrite radical-scavenging activity at 1 uM by SIN-1 based chemiluminescence assay; assay type: functional; summary of the method: as §1
[8] = Antioxidant activity assessed as hydroxyl radical-scavenging activity at 1000 uM by monitoring p-NDA bleaching using spectrophotometry; assay type: functional
Summary of the method: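 Fenton-generated hydroxyl radical from FeSO4 (final 4.0 mM) and freshly prepared H2O2 (7.3 mM). p-NDA was prepared at 1.6 mM in 50 mM NaCl. Compounds were dissolved in double-distilled water at final 125–1000 µM. p-NDA bleaching was followed as absorbance loss at 440 nm over 100 s; clearance (%) was calculated from absorbance at 0 and 100 s.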

Structure (SMILES)	Activity (Neuron [1])	Activity (Neuron [2])	Activity [3]	Activity [4]	Activity (Platelet)	Activity [5]	Activity (Neuron [2]; record 2)	Activity [6]	Activity (Rattus norvegicus)	Activity [7]	Activity [8]
CC(C)(C)/[N+]([O-])=C/c1cnc2ccccc2n1	inactive	53.9%	inactive	Active	–	–	–	–	–	–	–
CC(=O)Oc1ccccc1C(=O)O [ASPIRIN]	–	–	–	–	26.6%	–	–	–	–	–	–
CC(C)(C)/[N+]([O-])=C\c1ccccc1	–	–	Active	Active	–	inactive	–	–	–	–	–
Cc1nc(C)c(C)nc1C [LIGUSTRAZINE]	–	58.4%	inactive	Active	42.9%	inactive	–	–	–	–	–
CCc1nccnc1/C=[N+](\[O-])C(C)(C)C	Active	Active	Active	–	33.8%	Active	64.6%	–	–	–	–
CC(C)(C)/[N+]([O-])=C/c1cccc2nccnc12	inactive	54.8%	inactive	Active	–	–	–	–	–	–	–
CCCc1nccnc1/C=[N+](\[O-])C(C)(C)C	Active	Active	Active	Active	48%	Active	66%	–	–	–	–
Cc1nc(/C=[N+](\[O-])C(C)(C)C)c(C)nc1/C=[N+](\[O-])C(C)(C)C	Active	80.6%	–	Active	37.7%	Active	–	99.4%	65%	31.9%	–
Cc1nc(C)c(CN(Cc2nc(C)c(C)nc2C)C(C)(C)C)nc1C	Active	75.5%	inactive	Active	44.3%	inactive	–	–	–	–	100%
